Insulin prom act – TRM-6 insulin promoter activation; activation, % at 2 µM; hit rate 0.81% among 130,000; TRM-6 cells, insulin promoter eGFP reporter, imaging; plate-scaled: unstimulated 0, stimulated control 100;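 active means activation at 2 µM above a set limit, confirmed on inspection of the cell images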;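 further: share of cells whose green reporter signal exceeds an intensity cutoff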
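Test system: human fetal islet-derived TRM-6 cells with tamoxifen-inducible insulin promoter–eGFP reporter; schedule: overnight tamoxifen, then two-day compound incubation at 37 °C; measured by: high-content imaging of fixed cells with Hoechst nuclear stain; evaluation: percent cells above green-intensity threshold, converted to percent activation versus plate controls; control set: stimulated and unstimulated wells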
Hits are given with their value; – = inactive. The full list was thinned out, with hits kept by preference.

SMILES	Insulin prom act
O=c1oc2ccccc2cc1-c1ccc(O)cc1O	–
CCOCC(=O)Nc1nnc(COC)s1	–
O=C(c1cc2c(s1)CCCC2)N1CCN(S(=O)(=O)c2ccccc2C(F)(F)F)CC1	–
COc1ccc[nH]c1=O	154.5
Cn1c(=O)c(-c2ccccc2)nc2ccccc21	–
COc1ccc(NC(=O)C/C(C)=N/NC(=O)C(=O)Nc2cccc(Cl)c2C)c(OC)c1	–
C=CCNc1cnn(-c2ccccc2)c(=O)c1Cl	–
Cc1ccc(/C=N/NC(=O)CCn2nc(C)cc2C)c(C)c1	–
Cc1c(C(=O)O)sc2nc3n(c(=O)c12)CCC3	–
Cc1nnc(NC(=O)c2ccc(C)c(S(=O)(=O)N3CCCCCC3)c2)s1	–
CCOC(=O)/C(C#N)=C\c1cccnc1	–
FC(F)(F)c1cnc(Sc2nnc(-c3cccs3)n2CC2CCCO2)c(Cl)c1 (stereo not drawn)	–
CCCNCc1cc(OC)c(OCC(=O)NCCc2ccccc2)cc1Br	–
Clc1cccc(/C=N/Nc2nnc(Cl)c3ccccc23)c1	–
COc1ccc(-c2nnc(OCc3ccccc3)c3ccccc23)cc1	–
COc1ccc(N(CC(=O)Nc2ccccc2SC)S(C)(=O)=O)cc1OC	614
CCOC(=O)c1nc2cc3n(c(C)c-2c1C)C(C)C(CC)=C3C (stereo not drawn)	–
Cc1ccc(Nc2nnc(SCc3nc4ccccc4c(=O)[nH]3)s2)cc1	–
COc1ccc(C2SCC(=O)N2c2c(C)n(C)n(-c3ccccc3)c2=O)cc1OC (stereo not drawn)	–
O=C1S/C(=C/c2ccc(N3CCOCC3)o2)C(=O)N1Cc1c(F)cccc1Cl	178
CC1C(=O)CC(c2ccco2)NC1c1ccco1 (stereo not drawn)	–
N=c1oc2c3c4c(cc2cc1C(=O)Nc1ccccc1)CCCN4CCC3	900.0
O=C(CS(=O)(=O)c1c[nH]c2ccccc12)N1CCCCCC1	–
Cc1ccc(CS(=O)(=O)CCC(=O)NCCC2=CCCCC2)cc1	–
CCOC(=O)C1CCN(C(=O)/C=C/c2cccs2)CC1	–
SMILES	Insulin prom act
CCCOC(=O)c1ccc(NC(=O)c2cc(OC)c(OC)c(OC)c2Br)cc1	–
C[C@H](NC(N)=O)C(=O)OCC(=O)NCc1cccs1	–
CC(C)(C)NC(=O)c1cnn(-c2ccccc2)c1NC(=O)c1ccccc1	–
Cc1cc(=O)oc2cc(OCC(=O)OCC(=O)Nc3c(C)n(C)n(-c4ccccc4)c3=O)ccc12	–
COc1ccc(Cl)cc1NC(=O)C(C)Sc1n[nH]c(N)n1 (stereo not drawn)	–
Cc1nc(C#N)c(N/N=C/c2cccc(Cl)c2)o1	300
O=C1OC(N2CCN(C(=O)C3CCCO3)CC2)c2ccccc21 (stereo not drawn)	173
O=C(CN1CCOCC1)Nc1ccc(S(=O)(=O)NC2CCCCC2)cc1	200.0
CCC(C)(C)n1nnnc1C(c1ccc(C)cc1)N(Cc1ccco1)Cc1cccs1 (stereo not drawn)	–
COC(=O)c1c(NC(=O)c2nn(C)cc2Cl)sc2c1CCCC2	–
Cc1noc(C)c1COc1cccc(C(=O)N2CCN(C/C=C/c3ccccc3)CC2)c1	–
Cc1ccc(NC(=O)CN2CCN(CCN=CC3=C(O)CC(c4ccccc4)CC3=O)CC2)cc1 (stereo not drawn)	–
CN(C(=S)NC(=O)CCCOc1ccc(Cl)cc1Cl)c1ccccc1	–
CS(=O)(=O)N(CC(=O)Nc1cccc(Cl)c1)c1ccccc1Cl	–
COC(=O)c1cc(COC(=O)c2nc3nccc(C)n3n2)oc1C	–
Cc1ccc(CNC(=O)C2CCN(S(=O)(=O)c3c(C)noc3C)CC2)cc1	76
CCCCOC(=O)CNc1n[nH]c(=S)[nH]c1=O	–
C=CCNC(=O)/C(C#N)=C/c1cn(-c2ccccc2)nc1-c1cccs1	–
COc1cc(/C=N\Nc2nc3ccccc3o2)cc(OC)c1OC	468.8
CCn1c2ccccc2c2cc(C3C(C#N)=C(N)Oc4n[nH]c(COC)c43)ccc21 (stereo not drawn)	–
CCCCn1c(/N=C/c2ccc3c(c2)OCO3)nc2ccccc21	80.7
CCC(C(=O)O)P(=O)(c1ccc(Cl)cc1)c1ccc(Cl)cc1 (stereo not drawn)	–
Cc1cc2nc(SCC(=O)N(C)C)c3c(c2cc1C)CCCC3	–
CC1CCCCC1NC(=S)NC(=O)c1ccccc1Br (stereo not drawn)	–
Cc1ccc(C(C(=O)NC2CCCC2)N(Cc2cccs2)C(=O)c2csnn2)o1 (stereo not drawn)	–
COc1cc(OC)c(NC(=O)CCc2nc(-c3ccc(C)cc3)no2)cc1Cl	–
O=C1c2ccccc2C(=O)c2c1oc(C(F)(F)F)c2C(=O)c1ccccc1	–
COc1ccc(OC)c(NC(=S)NCC(c2cccnc2)N2CCOCC2)c1 (stereo not drawn)	–
CCOC(=O)c1ccc(NC(=O)Nc2ccc3c(c2)OCCO3)cc1	–
Cc1cc(C)n(CCCN2C(=O)c3cccc4cccc(c34)C2=O)n1	–
